The results in this text go back to ChEMBL document CHEMBL2440020, “Design, Synthesis, and Anti-leukemic Activity of Stereochemically Defined Constrained Analogs of FTY720 (Gilenya)” (ACS Med Chem Lett, 2013).

Active and inactive are the calls of the source. The calls are words filed in the database; no cut-off is given here.

Common to all, as to type: functional, cell-based
Assay [1] concerns CCRF-CEM. The assay can be described thus: Cytotoxicity against Ph-negative human CCRF-CEM cells after 72 hrs by vital dye exclusion/flow cytometric analysis. An outline of the steps:
(§1)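 Viability of human leukaemia and prostate cancer lines, and of murine bone marrow cells expressing BCR-Abl p190, was scored by vital dye exclusion and flow cytometry after 72 h of exposure. IC50 values are given as means with SEM and were compared with the reference control by two-tailed t-test.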

In assay [2] the test system is PC-3. The assay can be described thus: Cytotoxicity against human PC3 cells after 72 hrs by vital dye exclusion/flow cytometric analysis. Particulars: PC-3, 72 h. A digest of the protocol:
as §1

A short description of assay [3]: Cytotoxicity against Ph-positive human SUP-B15 cells after 72 hrs by vital dye exclusion/flow cytometric analysis. To be noted: SUP-B15, 72 h. An outline of the steps:
as §1

Assay [4] can be described thus: Cytotoxicity against Ph-negative human BLIN-1 cells after 72 hrs by vital dye exclusion/flow cytometric analysis. An outline of the steps: as §1
Assay [5] relates to NALM-6. The assay can be described thus: Cytotoxicity against Ph-negative human NALM6 cells after 72 hrs by vital dye exclusion/flow cytometric analysis. To be noted: NALM-6, 72 h. An outline of the steps: as §1
Assay [6] relates to DU-145. The assay can be described thus: Cytotoxicity against human DU145 cells after 72 hrs by vital dye exclusion/flow cytometric analysis. Particulars: DU-145, 72 h. A digest of the protocol:
as §1

A short description of assay [7]: Cytotoxicity against BCR-ABL fusion protein 190 expressing mouse bone marrow cells after 72 hrs by vital dye exclusion/flow cytometric analysis. To be noted: Bone marrow cell. A digest of the protocol:
as §1

The subject of assay [8] is BV-173. The assay can be described thus: Cytotoxicity against Ph-positive human BV173 cells after 72 hrs by vital dye exclusion/flow cytometric analysis. To be noted: BV-173, 72 h. An outline of the steps: as §1
Assay [9] in a line: Downregulation of 4F2hc surface expression in Ph-positive human SUP-B15 cells at 10 uM after 72 hrs by vital dye exclusion/flow cytometric analysis.
Assay [10] has as its system SUP-B15. The assay can be described thus: Cytotoxicity against Ph-positive human SUP-B15 cells at 0.1 to 10 uM after 72 hrs by vital dye exclusion/flow cytometric analysis.

As to `CCCCCCCCc1ccc(CO[C@H]2CN[C@H](CO)C2)cc1`, the IC50 in assay [1] is 11 µM; in assay [2], 14.3 µM; in assay [3] it was 7.7 µM; in assay [4], 7.5 µM; in [5], 15 µM; in assay [6], 10.8 µM. Besides, the IC50 in assay [7] came out at 5.7 µM; in assay [8] it was 10.4 µM.
Take `CCCCCCCCc1ccc(CO[C@@H]2CN[C@@H](C)C2)cc1`: the result in assay [9] and in [10] was Active.
As to `CCCCCCCCc1ccc(CO[C@@H]2CN[C@@H](COC)C2)cc1`, the result in assay [9] and in assay [10] was Active.
With `CCCCCCCCc1ccc(CO[C@@H]2CCN[C@H]2CO)cc1`, the outcome in assay [10] was inactive.
Turning to `CCCCCCCCc1ccc(CO[C@H]2CN[C@@H](CO)C2)cc1`, the IC50 in assay [1] is 8.1 µM; in assay [3], 8.3 µM; in assay [7], 4 µM; in assay [8], 9.7 µM.
Regarding `CCCCCCCCc1ccc(CO[C@H]2CN[C@H](C)C2)cc1`, the outcome in assay [9] and in assay [10] was Active.
As for `CCCCCCCCc1ccc(CO[C@H]2CCNC2)cc1`, the result in [9] and in [10] was Active.
For `CCCCCCCCc1ccc(CO[C@@H]2CN[C@H](CO)C2)cc1`, the half-inhibitory concentration (IC50) in [1] was 11.6 µM; in assay [3] it was 16.7 µM; in [7] it was 8.4 µM; in assay [8] it was 13.8 µM.
For `CCCCCCCCc1ccc(CO[C@@H]2CCNC2)cc1`, the result in [9] and in assay [10] was Active.
As for `CCCCCCCCc1ccc(CO[C@@H]2CN[C@@H](CO)C2)cc1`, the IC50 was 8.2 µM in [1]; 13.5 µM in assay [2]; 2 µM in assay [3]; 6.9 µM in assay [4]; 13.5 µM in assay [5]; 15.1 µM in assay [6]. The 50% inhibitory concentration (IC50) in [7] was found to be 0.5 µM; in assay [8], 3.8 µM.
As for `CCCCCCCCc1ccc(CCC(N)(CO)CO)cc1` [FINGOLIMOD], the IC50 worked out at 6.8 µM in [1]; 9.8 µM in [2]; 6.8 µM in assay [3]; 5.5 µM in assay [4]; 9.6 µM in assay [5]; 6.5 µM in assay [6]. The half-maximal inhibitory concentration (IC50) in assay [7] turned out to be 3.3 µM; in assay [8], 6.3 µM.
